ChEMBL document CHEMBL1144690, “Isolation of cytotoxic metabolites from targeted peruvian amazonian medicinal plants” (2008)
In brackets after ≈: the same amount, converted by molar mass. Activity calls are given as the source filed them. No cut-off for these calls is given here.

Legend:
[1] = test system: NCI-H460; assay: Cytotoxicity against human H460 cells; format: functional
Summary of the method: (§1)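 Cells in 96-well plates exposed to serial dilutions of test sample (maximum 62.5 µg/mL for crude extract and fractions) or solvent-dilution controls for 48 h at 37 °C. Growth measured colorimetrically by sulforhodamine B staining, with percent inhibition taken against controls. GI50 is the concentration giving 50% absorbance reduction versus solvent controls, obtained by linear regression.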

[2] = test system: DU-145; assay: Cytotoxicity against human DU145 cells; format: functional; summary of the method: as §1
[3] = test system: MCF7; assay: Cytotoxicity against human MCF7 cells; format: functional; summary of the method: as §1
[4] = test system: M14; assay: Cytotoxicity against human M14 cells; format: functional; summary of the method: as §1
[5] = test system: HT-29; assay: Cytotoxicity against human HT29 cells; format: functional; summary of the method: as §1
[6] = test system: PC-3; assay: Cytotoxicity against human PC3 cells; format: functional; summary of the method: as §1
[7] = test system: K562; assay: Cytotoxicity against human K562 cells; format: functional; summary of the method: as §1
[8] = test system: Vero; assay: Cytotoxicity against african green monkey Vero cells; format: functional; conditions: Chlorocebus sabaeus; summary of the method: as §1
[9] = test system: Mycobacterium tuberculosis; assay: Antimicrobial activity against Mycobacterium tuberculosis H37Rv at 25 ug/ml; format: functional, organism-based
[10] = test system: ME-180; assay: Cytotoxicity against human ME180 cells; format: functional; summary of the method: as §1
[11] = test system: Mycobacterium tuberculosis; assay: Antimicrobial activity against Mycobacterium tuberculosis H37Rv; format: functional
Summary of the method: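 Tetrazolium microplate assay (TEMA) run in vitro against the drug-sensitive M. tuberculosis H37Rv strain.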

Row | Compound | GI50 [1] [µg/mL] | GI50 [2] [µg/mL] | GI50 [3] [µg/mL] | GI50 [4] [µg/mL] | GI50 [5] [µg/mL] | GI50 [6] [µg/mL] | GI50 [7] [µg/mL] | GI50 [8] [µg/mL] | Activity [9] | GI50 [10] [µg/mL] | MIC [11] [µg/mL]
1 | COc1ccc(CCC(=O)c2c(O)cc(O)cc2OC)cc1 | 44.7 (≈ 148 µM) | 41.7 (≈ 138 µM) | 22.9 (≈ 75.7 µM) | 40.3 (≈ 133 µM) | 35.5 (≈ 117 µM) | 46.3 (≈ 153 µM) | 7.4 (≈ 24.5 µM) | 40.4 (≈ 134 µM) | inactive |  | 
2 | Cc1cc(O)c2c(c1)C(=O)c1ccc(O)c(O)c1C2=O | 4.8 (≈ 17.8 µM) | 7.9 (≈ 29.2 µM) | 7.3 (≈ 27 µM) | 13.6 (≈ 50.3 µM) | 6.5 (≈ 24.1 µM) | 8.7 (≈ 32.2 µM) | 12.5 (≈ 46.3 µM) |  | inactive | 13.2 (≈ 48.8 µM) | 
3 | COc1cc(O)cc(O)c1C(=O)CCc1ccc2c(c1)OCO2 | 27.4 (≈ 86.6 µM) | 22.4 (≈ 70.8 µM) | 18.9 (≈ 59.8 µM) | 23.4 (≈ 74 µM) | 27.6 (≈ 87.3 µM) | 24.5 (≈ 77.5 µM) | 8.4 (≈ 26.6 µM) | 28.4 (≈ 89.8 µM) | inactive |  | 
4 | C=C(C)[C@@H]1CC[C@]2(C(=O)O)CC[C@]3(C)[C@H](CC[C@@H]4[C@@]5(C)CC[C@H](O)C(C)(C)[C@@H]5CC[C@]43C)[C@@H]12 [BETULINIC ACID] | 29.7 (≈ 65 µM) | 35.3 (≈ 77.3 µM) | > 62.5 | 32.6 (≈ 71.4 µM) | 30.9 (≈ 67.7 µM) | 31.3 (≈ 68.5 µM) | 10.8 (≈ 23.6 µM) | 30.6 (≈ 67 µM) | inactive | 27.8 (≈ 60.9 µM) | 
5 | C/C=C1/CN2CC[C@@]34c5ccccc5N5/C=C6/[C@H]7C[C@@H]8N(CC[C@@]89c8ccccc8N(/C=C(/[C@H]1C[C@H]23)[C@H]54)[C@@H]69)C/C7=C/C [BISNORDIHYDROTOXIFERINE] | 1.6 (≈ 2.89 µM) | 4.5 (≈ 8.14 µM) | 2 (≈ 3.62 µM) | 1.6 (≈ 2.89 µM) | > 1 | 2.1 (≈ 3.8 µM) | < 1 | 2.7 (≈ 4.88 µM) |  | 1.9 (≈ 3.44 µM) | 12.5 (≈ 22.6 µM)
6 | Cc1cc(O)c2c(c1)C(=O)c1cccc(O)c1C2=O [CHRYSOPHANOL] | > 62.5 | > 62.5 | > 62.5 | > 62.5 | > 62.5 | > 62.5 | > 62.5 | > 62.5 | inactive | > 62.5 | 
7 | C[C@]12C=C[C@@]3(CC[C@H]4[C@@](C)(CCC[C@@]4(C)C(=O)O)[C@@H]3CC1)C2 [MONOGINOIC ACID] |  |  |  |  |  |  | > 62.5 |  |  |  | 
8 | CCCCCCCCCCCCCC(=O)O[C@@H]1[C@@H](C)[C@@]2(O)[C@@H](C=C(CO)C[C@]3(O)C(=O)C(C)=C[C@@H]23)[C@@H]2C(C)(C)[C@]12OC(C)=O [PHORBOL MYRISTATE ACETATE] |  |  |  |  |  |  | 0.00012 |  |  |  | 
